High-throughput results (PubChem BioAssay)
Scp1 inh = Scp-1 phosphatase inhibitors, primary screen, biochemical, colorimetric, uHTS. Recombinant Scp1, phosphopeptide, malachite green phosphate absorbance. inhibition, % at 20 µM. 340,000 compounds, 0.88% hits. AID 493091, 2011;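 active = inhibition above about 50% at 20 µM, limit read from the data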;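 note: plate controls were DMSO wells with enzyme for no effect and wells lacking enzyme for full effect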
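Test system: SCP-1 phosphatase catalytic domain, residues 76-261 | Compound dosing: One concentration, 20 µM, with 1.0% DMSO | Schedule: 45 min room-temperature reaction, 5 min colour, 30 min stabiliser | Detection: Absorbance at 630 nm | Read-out basis: % inhibition of SCP-1 phosphate liberation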
LMPTP inh = LMPTP phosphatase inhibitors, primary screen, biochemical, fluorescence intensity, uHTS. 360,000 compounds, 0.22% hits. Low molecular weight phosphotyrosine protein phosphatase (Homo sapiens), P24666. inhibition, % at 20 µM. AID 651560, 2012. recombinant LMPTP-A, OMFP fluorogenic substrate;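 active = compounds that cut the enzyme signal by at least half of the control window in the single-dose screen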;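 note: plate controls were DMSO wells with enzyme plus substrate for no effect and substrate without enzyme for full effect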
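Assay system: LMPTP-A, protein tyrosine phosphatase of low molecular weight / Medium: pH 6.0 Bis-Tris buffer with DTT and Triton X-100 / Schedule: 50 min enzyme reaction at room temperature, protected from light / Measured by: endpoint fluorescence intensity from OMFP dephosphorylation / Read-out basis: % inhibition relative to no-enzyme and uninhibited control wells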
STEP inh = STEP phosphatase inhibitors, primary screen, biochemical, fluorescence intensity, uHTS; Tyrosine-protein phosphatase non-receptor type 5 (Homo sapiens), P54829; recombinant STEP, OMFP fluorogenic substrate; inhibition, % at 20 µM; 360,000 compounds, 0.25% hits; AID 588621, 2011;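 active = inhibition at 20 µM, scaled per plate between control wells, above about 37%, limit read from the data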;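 note: 0% = DMSO with enzyme and substrate and 100% = substrate only without enzyme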
Target sequence (P54829 whole entry, looked up): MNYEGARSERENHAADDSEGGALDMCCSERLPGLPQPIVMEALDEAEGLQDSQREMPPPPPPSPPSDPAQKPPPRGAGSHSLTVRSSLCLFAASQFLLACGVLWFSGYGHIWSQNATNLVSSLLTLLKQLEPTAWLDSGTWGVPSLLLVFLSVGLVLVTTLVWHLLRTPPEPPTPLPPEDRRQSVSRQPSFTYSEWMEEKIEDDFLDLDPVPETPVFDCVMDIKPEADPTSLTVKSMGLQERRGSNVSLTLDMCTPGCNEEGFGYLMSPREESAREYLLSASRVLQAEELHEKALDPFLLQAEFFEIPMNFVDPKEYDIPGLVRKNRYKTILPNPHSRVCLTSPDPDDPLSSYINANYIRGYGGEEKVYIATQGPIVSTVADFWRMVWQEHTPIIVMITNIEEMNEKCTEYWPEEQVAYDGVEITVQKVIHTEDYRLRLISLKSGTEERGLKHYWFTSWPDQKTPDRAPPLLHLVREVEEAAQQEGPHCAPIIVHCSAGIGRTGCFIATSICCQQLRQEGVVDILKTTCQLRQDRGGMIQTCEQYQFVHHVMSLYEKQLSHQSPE
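System: STEP (striatal-enriched tyrosine phosphatase) enzyme, cell-free; medium: Bis-Tris pH 6.0 buffer with DTT, detergent; dosing: 20 µM, 1% DMSO; times: reaction 20 min, ambient temperature; detection: fluorescence, 480/540 nm; read-out basis: normalized % inhibition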
DNMT1 block = human DNMT1 methyltransferase inhibitors, primary screen, biochemical, molecular beacon, fluorescence, HinP1I cleavage, uHTS; DNA (cytosine-5)-methyltransferase 1 (Homo sapiens), P26358; inhibition (reported as % activation of signal), % at 10 µM; 360,000 compounds, 0.83% hits; AID 588458, 2011; in the data active = inhibition above about 50%
SUMO1 PPI mod = modulators of SUMO1 protein-protein interactions, primary screen, biochemical, uHTS; 360,000 compounds, 0.33% hits; inhibition, % at 20 µM; SUMO1 binding to a labelled peptide, TR-FRET, 1 h; Small ubiquitin-related modifier 1 (Homo sapiens), P63165; in the data active = inhibition above about 37%
Target sequence (P63165 whole entry, looked up): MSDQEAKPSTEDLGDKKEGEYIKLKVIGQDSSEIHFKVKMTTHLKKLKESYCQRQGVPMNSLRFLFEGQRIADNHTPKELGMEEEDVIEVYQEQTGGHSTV
Active calls of the source: *; · = no result shown; ! = not active in a repeat. Most compounds without a hit are left out; they make up all but 1.7% or so of the library.

SMILES	Scp1 inh	LMPTP inh	STEP inh	DNMT1 block	SUMO1 PPI mod
C#CCOCCOCCOCCNc1nc(N2CCN(C(=O)CCCCCCCCCCNC(=O)[C@H]([C@@H](C)CC)n3cc(CCCCN=C(N)N)nn3)CC2)nc(N2CCN(C(=O)CCCCCCCCCCNC(=O)[C@@H]([C@H](C)O)n3cc(C)nn3)CC2)n1	35.1	9.4	6.1	-107.7	86.0*
O=C(CN1C(=O)/C(=C/c2ccco2)SC1=S)Nc1ccc(C(=O)O)c(O)c1	49.9	43.3	63.8*	94.8*	77.5*
C#CCOCCOCCOCCNc1nc(N2CCN(C(=O)CCCCCCCCCCNC(=O)[C@@H](CCSC)n3cc(CCO)nn3)CC2)nc(N2CCN(C(=O)CCCCCCCCCCNC(=O)[C@H](CCCN=C(N)N)n3cc(C[C@@H](C)CC)nn3)CC2)n1	42.7	12.1	17.8	-105.6	80.3*
O=C(NCCO)C(=O)Nc1cc2c3c(c1)CCN3C(=O)CC2	-4.5	0.0	-3.8	-1.8	1.3
CC(C)(C)NC(=O)C(c1ccc(C(F)(F)F)cc1)n1c(=O)c(-c2ccco2)nc2ccccc21 (configuration not stated)	·	0.2	·	·	-0.5
O=C(COC(=O)c1ccco1)NCc1ccco1	0.3	-1.2	-3.1	-0.4	1.5
O=C(COc1ccc2c(-c3ccccc3)cc(=O)oc2c1)NCCCN1CCOCC1	-2.5	-1.6	-2.3	2.2	-16.1
O=C(O)c1cc(-c2ccco2)nc2ccc(Br)cc12	79.5*!	25.8	65.5*!	105.8*!	57.5*!
CC(=O)Nc1ccc(C(=O)N/N=C/c2cc(Br)cc(Br)c2O)cc1	-9.9	0.2	-1.2	-1.1	2.5
O=C(CN1CCN(S(=O)(=O)c2ccc(Br)cc2)CC1)c1ccc(O)c(O)c1	4.8	59.0*	2.6	2.5	-6.0
O=C(Nc1ccc(Cl)cc1)Nc1nnc(-c2ccncc2)s1	3.3	60.4*	9.8	-16.4	8.6
O=C(O)Cc1sc(=O)[nH]c1O	0.5	-0.6	-1.3	-0.7	-0.6
Oc1ccc(CCNc2c3ccccc3nc3ccccc23)cc1O	-9.6	46.9*	2.3	78.6*	-13.9
COc1cccc(-c2csc3nnc(SCC(=O)c4ccc(NC(C)=O)cc4)n23)c1	-2.0	0.4	3.4	-0.4	42.6*
Cc1cc(N2CCN(C(=O)Nc3ccccc3C#N)CC2)c2ccccc2n1	6.3	51.1*	2.0	-0.4	-0.5
Cc1c(Cc2ccccc2)c(=O)oc2cc(OCC(=O)N3CCC(C(=O)O)CC3)ccc12	9.5	-2.0	-2.1	3.6	6.5
COc1ccc(S(=O)(=O)N2CCOCC2)cc1NC(=O)CN1CCCc2ccccc21	-7.7	2.0	0.7	-5.3	7.8
O=c1cc(-c2ccc(O)c(O)c2)oc2c1ccc1ccccc12	1.5	15.2	4.3	0.6	75.2*
CC(CNC1CCCCC1)OC(=O)c1ccc([N+](=O)[O-])cc1 (configuration not stated)	-0.3	-1.8	-1.2	3.0	-19.1
Cc1cc(/C=C2/SC(=S)N(c3cccc(C(F)(F)F)c3)C2=O)c(C)n1-c1cccnc1	1.6	6.8	2.0	50.8*	-12.9
CC(=O)c1cccc(NC(=O)COC(=O)CCNS(=O)(=O)c2ccccc2)c1	-10.4	-1.9	1.3	-21.3	1.1
CN(C)/C=C/C(=O)c1ccc(OCCN(C)c2ccccn2)cc1	-7.1	51.2*	-0.9	-1.1	18.2
COc1cc(F)ccc1-c1csc(C(O)c2ccccc2)n1 (configuration not stated)	·	0.2	-0.6	-3.0	0.2
N#CC(=C(O)COC(=O)CCCNC(=O)c1ccc(Cl)cc1)c1nc2ccccc2[nH]1	-3.8	1.5	-0.8	-22.2	10.0
O=c1[nH]n(-c2ccccc2)c(=O)cc1Cl	-15.3	-1.1	-1.2	3.6	2.4
SMILES	Scp1 inh	LMPTP inh	STEP inh	DNMT1 block	SUMO1 PPI mod
COc1ccc(-c2cc3c(=O)n(CC(=O)N4CCCC4)ncn3n2)cc1	-8.2	1.0	-0.7	13.6	57.6*
Cc1ccc(C)c(NC(=O)CCC(=O)N/N=C/c2cc([N+](=O)[O-])ccc2O)c1	40.0	0.6	-1.0	2.9	-13.8
Cc1ccc(CNS(=O)(=O)c2c(C)[nH]c(C)c2C(=O)N2CCCCC2)o1	-13.1	-0.1	-1.1	0.4	2.5
CC(=O)Nc1ccc(CNc2nc(NCc3cccs3)nc3ccsc23)cc1	·	60.6*	1.4	-8.1	0.0
C[C@@H]1CN([C@@H](C)CO)C(=O)c2cc(N(C)C)ccc2O[C@@H](C)CCCCO[C@@H]1CN(C)S(=O)(=O)c1cccs1	·	-0.8	-0.6	5.3	10.9
COc1cc(NC(=O)COC(=O)c2[nH]c(C)c(C(C)=O)c2C)cc(OC)c1	-9.5	3.0	1.2	-1.0	0.1
COC(=O)[C@H](C)N1C/C=C\COc2c(Cl)cc(Cl)cc2S1(=O)=O	3.9	-0.4	-0.7	3.8	6.4
Cc1ccccc1NC(=O)CSc1nnc(-c2ccco2)c(-c2ccco2)n1	68.2*	28.9	6.0	105.6*	26.9
C[C@@H]1CN([C@@H](C)CO)C(=O)CCCn2nncc2CO[C@H]1CN(C)Cc1cccc(O)c1	·	1.6	-3.4	-0.1	0.9
CCC1CCc2c(sc(N)c2C(N)=O)C1 (configuration not stated)	-7.7	0.5	0.5	-6.9	46.9*
Cc1nc(C)n(CC(C)C(=O)N2CCN(S(=O)(=O)c3ccccc3)CC2)n1 (configuration not stated)	25.4	-1.4	-2.5	0.4	4.7
Nc1nc(-c2ccccc2)c(-c2ccc([N+](=O)[O-])cc2)s1	-1.2	0.8	1.4	-1.9	-18.3
O=C(Nc1nc2ccccc2s1)c1ccc(Cl)s1	-12.2	-0.6	-1.7	0.0	2.0
CCNC(=S)NNc1nnc(-c2ccccc2)c(-c2ccccc2)n1	-2.4	-0.8	2.2	-0.7	-13.5
O=C1c2cccnc2C(=O)N1Cc1ccc(S(=O)(=O)N2CCN(c3ccc(Cl)cc3)CC2)cc1	-11.2	2.4	1.7	-1.4	60.2*
NN1C(=O)c2cccc3c(C(=O)O)ccc(c23)C1=O	11.9	-2.2	1.5	3.7	-15.9
COc1cc(NC(=O)C2CCC(CNc3c(N4CCCCC4)c(=O)c3=O)CC2)cc(OC)c1 (configuration not stated)	-3.4	0.9	-1.8	51.7*	6.6
COC(=O)c1cc(C)nc2c1C(=O)C(=O)C=C2N1CCOCC1	5.6	20.7	10.8	96.6*	78.9*
Cc1cccc(S(=O)(=O)N(C)C[C@H]2OCc3cnnn3CCCC(=O)N([C@H](C)CO)C[C@@H]2C)c1	·	-3.1	2.2	4.4	-0.5
O=C(NCCN1CCC(n2c(=O)[nH]c3ccccc32)CC1)c1cccc2c1-c1ccccc1C2=O	·	13.3	·	·	55.4*
Cc1ccc(C(=O)ONc2ccc(N=NC(=O)c3ccccc3O)cc2)cc1	110.4*	78.4*	77.1*	29.6	-0.9
COc1ccc(NC(=S)Nc2ccc3nsnc3c2)cc1	14.3	10.2	6.3	64.3*	58.0*
COc1cc(N=c2ssnc2Cl)c(OC)cc1Cl	1.7	48.2*!	4.4	-4.0	-7.0
